Measured values of several laboratories.
Protocols differ between the studies behind these lines. Values after ≈ are worked out from the molar mass of the structure shown.

| Compound | tested on | test | test system | conditions | quantity | value |
| --- | --- | --- | --- | --- | --- | --- |
| CC[C@@H]1CN2CCc3c([nH]c4cccc(OC)c34)[C@H]2C[C@@H]1/C(=C\OC)C(=O)OC | dog Hepatocyte | metabolic stability | hepatocytes | – | half-life | > 2 h |
| CC1(C)CC(NC(=O)C(=O)Nc2ccc(Cl)cc2)CC(C)(C)N1 | Cf2Th-CCR5 | cell growth or viability, MTS | – | 48 h | CC50 | > 100 µM |
| COc1ccc2[nH]cc(CCN(C)C)c2c1 | – | potentiometric | water | – | pKa | 9.1 |
| CCN(CC)CCO[C@H]1CC[C@@]2(C)C(=CC[C@@H]3[C@@H]2CC[C@]2(C)C(=O)CC[C@@H]32)C1 | MA104 | cell growth or viability, MTS | – | 24 h | CC50 | 219 µM |
| CC[C@H](C)[C@H](NC(=O)[C@H](CCCNC(=N)N)NC(=O)[C@H](CCC(=O)O)NC(C)=O)C(=O)N[C@H]1CSSC[C@@H](C(=O)N[C@H](C(N)=O)[C@@H](C)O)NC(=O)[C@H](CCCNC(=N)N)NC(=O)[C@H](Cc2c[nH]cn2)NC(=O)[C@H](Cc2cccc3ccccc23)NC(=O)CNC(=O)[C@H](Cc2c[nH]c3ccccc23)NC(=O)[C@H](CC(=O)O)NC(=O)[C@H](CCC(N)=O)NC(=O)[C@H](Cc2c[nH]c3ccccc23)NC(=O)[C@H](C(C)C)NC1=O | – | – | PBS | pH 7.4 | solubility | 0.38 mg/mL (≈ 188 µM) |
| Cc1ncc(C)n2nc(/C=C/c3nc(N4CCCC4)cc(N4CCOCC4)n3)nc12 | – | – | male beagle dog, plasma | oral, 0.3 mg/kg | bioavailability | 42% |
| N[C@@H]1C[C@H]1c1ccccc1 (racemic) | Cytochrome P450 2A6 (CYP2A6, Homo sapiens, UniProt P11509) | enzyme activity, inhibitor, fluorescence | – | – | IC50 | 0.49 µM |
| C#Cc1ccc2c(c1)C(c1ccccn1)=NCc1c(-c3cnco3)ncn1-2.Cl | – | – | water | 10 min, 37 °C | kinetic solubility | 2.4 mg/mL |
| CC[C@H](C)[C@H](NC(C)=O)C(=O)N[C@H]1CSSC[C@@H](C(=O)N[C@H](C(N)=O)[C@@H](C)O)NC(=O)[C@H](CCCNC(=N)N)NC(=O)[C@H](Cc2c[nH]cn2)NC(=O)[C@@](C)(CC)NC(=O)CNC(=O)[C@H](Cc2c[nH]c3ccccc23)NC(=O)[C@H](CC(=O)O)NC(=O)[C@H](CCC(N)=O)NC(=O)[C@H](Cc2c[nH]c3ccccc23)NC(=O)[C@H](C(C)C)NC1=O | – | – | PBS | pH 7.4 | solubility | 3.6 mg/mL (≈ 2190 µM) |
